Measurements from ChEMBL document CHEMBL1938356, “Structure-activity relationship of salicylic acid derivatives on inhibition of TNF-α dependent NFκB activity: Implication on anti-inflammatory effect of N-(5-chlorosalicyloyl)phenethylamine against experimental colitis” (Eur J Med Chem, 2012).
Active and inactive are the calls of the source. No cut-off for these calls is given here.

Assays:
[1] = (§1) Inhibition of TNF-alpha-induced NF-kappaB activation in human HCT116 cells after 6 hrs by luciferase reporter gene assay; format: cell-based; details: HCT-116, 6 h
Summary of the method: (§2)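 HCT116 cells at 50-60% confluence were cotransfected (Fugene) with an NFκB-dependent firefly luciferase plasmid and CMV Renilla plasmid (4 ng). After 24 h, cells received TNF-α (1 ng/ml) plus compound for 6 h, then were lysed. Dual-luciferase read-out, firefly normalized to Renilla. IC50 came from varied concentrations.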

[2] = tested on: RAW264.7; assay: Inhibition of NF-kappaB-mediated iNOS protein expression in LPS-stimulated mouse RAW264.7 cells at 0.25 mM by Western blot analysis; format: cell-based
Summary of the method: (§3)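 RAW264.7 cells grown in DMEM with 10% FBS were pretreated 1 h with drug, then stimulated with LPS (1 ng/ml) for 6 h. iNOS was immunoblotted in whole-cell lysates (30-40 µg) with a polyclonal antibody, α-tubulin served as loading control, in duplicate.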

[3] = tested on: HCT-116; assay: as §1; format: cell-based; summary of the method: as §2
[4] = tested on: HCT-116; assay: Inhibition of TNF-alpha-induced NF-kappaB activation in human HCT116 cells at 1 mM after 6 hrs by luciferase reporter gene assay; format: cell-based; summary of the method: as §2
[5] = tested on: RAW264.7; assay: Inhibition of NF-kappaB-mediated iNOS protein expression in LPS-stimulated mouse RAW264.7 cells at 0.1 mM by Western blot analysis; format: cell-based; summary of the method: as §3
[6] = tested on: Rattus norvegicus; assay: Antiinflammatory activity against trinitrobenzenesulfonic acid-induced colitis in rat assessed as healing of damaged colon at 300 uM administered rectally QD for 6 days; format: functional, organism-based
Summary of the method: (§4)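 TNBS colitis in rats: after a 24 h fast with free access to water and light ether anaesthesia, TNBS (15 mg/0.3 ml/rat in 50% aqueous ethanol) was instilled through a rectal cannula whose tip sat 8 cm proximal to the anus. From day 3, drug in PBS (500 µL; 100 or 300 µM, or sodium 5-aminosalicylate 30 mM) was given rectally once daily for 6 days, then rats were sacrificed.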

[7] = tested on: Rattus norvegicus; assay: Antiinflammatory activity against trinitrobenzenesulfonic acid-induced colitis in rat assessed as healing of damaged colon administered rectally QD for 6 days; format: functional, organism-based; summary of the method: as §4
[8] = tested on: Rattus norvegicus; assay: Antiinflammatory activity against trinitrobenzenesulfonic acid-induced colitis in rat assessed as decrease in myeloperoxidase activity at 100 uM administered rectally QD for 6 days; format: functional; set-up: scale not given: the % may be the effect or the level left; summary of the method: as §4
[9] = tested on: Rattus norvegicus; assay: Antiinflammatory activity against trinitrobenzenesulfonic acid-induced colitis in rat assessed as decrease in myeloperoxidase activity at 300 uM administered rectally QD for 6 days; format: functional; set-up: scale not given: the % may be the effect or the level left; summary of the method: as §4
[10] = tested on: Rattus norvegicus; assay: Antiinflammatory activity against trinitrobenzenesulfonic acid-induced colitis in rat assessed as decrease in CINC-3 protein at 300 uM administered rectally QD for 6 days; format: functional, organism-based; summary of the method: as §4
[11] = tested on: Rattus norvegicus; assay: Antiinflammatory activity against trinitrobenzenesulfonic acid-induced colitis in rat assessed as decrease in CINC2 protein expression administered rectally QD for 6 days; format: functional, organism-based
[12] = tested on: Rattus norvegicus; assay: Antiinflammatory activity against trinitrobenzenesulfonic acid-induced colitis in rat assessed as decrease in COX2 protein administered rectally QD for 6 days; format: functional, organism-based; summary of the method: as §4
[13] = tested on: Rattus norvegicus; assay: Antiinflammatory activity against trinitrobenzenesulfonic acid-induced colitis in rat assessed as decrease in COX2 protein at 300 uM administered rectally QD for 6 days; format: functional, organism-based; summary of the method: as §4
[14] = tested on: Rattus norvegicus; assay: Antiinflammatory activity against trinitrobenzenesulfonic acid-induced colitis in rat assessed as decrease in COX2 protein at 30 mM administered rectally QD for 6 days; format: functional, organism-based; summary of the method: as §4
[15] = tested on: Rattus norvegicus; assay: Antiinflammatory activity against trinitrobenzenesulfonic acid-induced colitis in rat assessed as healing of damaged colon at 30 mM administered rectally QD for 6 days; format: functional, organism-based; summary of the method: as §4
[16] = tested on: Rattus norvegicus; assay: Antiinflammatory activity against trinitrobenzenesulfonic acid-induced colitis in rat assessed as decrease in myeloperoxidase activity at 30 mM administered rectally QD for 6 days; format: functional, organism-based; summary of the method: as §4
[17] = tested on: Rattus norvegicus; assay: Antiinflammatory activity against trinitrobenzenesulfonic acid-induced colitis in rat assessed as decrease in CINC2 protein expression at 30 mM administered rectally QD for 6 days; format: functional, organism-based
[18] = tested on: RAW264.7; assay: Inhibition of NF-kappaB-mediated iNOS protein expression in LPS-stimulated mouse RAW264.7 cells at 1 to 4 mM by Western blot analysis; format: cell-based
Summary of the method: (§5)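 RAW264.7 cells in DMEM with 10% FBS were pretreated with a range of drug concentrations and stimulated with LPS. iNOS was immunoblotted in whole-cell lysates (30-40 µg), α-tubulin served as loading control, in duplicate.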

[19] = tested on: RAW264.7; details: Mus musculus, 5 mM
[20] = tested on: RAW264.7; details: Mus musculus, 2 to 4 mM
[21] = tested on: RAW264.7; assay: Inhibition of NF-kappaB-mediated iNOS protein expression in LPS-stimulated mouse RAW264.7 cells at 0.5 to 2 mM by Western blot analysis; format: cell-based; summary of the method: as §5

SMILES: O=C(c1cc(Cl)ccc1O)N1CCNCC1
- IC50 [1]: > 250 µM

SMILES: O=C(NCCc1ccc(O)cc1)c1cc(Cl)ccc1O
- inhibition [2]: Active
- IC50 [1]: 91 µM
- inhibition [3]: Dose-dependent effect

SMILES: COC(=O)c1ccccc1O
- inhibition [4]: Active

SMILES: O=C(c1cc(Cl)ccc1O)N1CCOCC1
- IC50 [1]: > 250 µM

SMILES: O=C(NCCc1ccccc1)c1cc(Cl)ccc1O
- inhibition [5]: Active
- IC50 [1]: 15 µM
- inhibition [3]: Dose-dependent effect
- Activity [6]: Active
- Activity [7]: Dose-dependent effect
- Activity [8]: 60%
- Activity [9]: 35%
- Activity [10]: Active
- Activity [11]: Dose-dependent effect
- Activity [12]: Dose-dependent effect
- Activity [13]: Active

SMILES: Nc1ccc(O)c(C(=O)O)c1
- inhibition [4]: Active
- Activity [14]: Active
- Activity [15]: Active
- Activity [16]: Active
- Activity [17]: Active

SMILES: O=C(NCc1ccccc1)c1cc(Cl)ccc1O
- IC50 [1]: 105 µM

SMILES: NC(=O)c1ccccc1O
- inhibition [4]: Active
- inhibition [18]: Active

SMILES: CN(C)C(=O)c1cc(Cl)ccc1O
- IC50 [1]: > 250 µM

SMILES: CNC(=O)c1cc(Cl)ccc1O
- IC50 [1]: > 250 µM

SMILES: CCCCCCNC(=O)c1cc(Cl)ccc1O
- IC50 [1]: 95 µM

SMILES: O=C(O)c1ccccc1O
- inhibition [4]: Active
- inhibition [19]: Active
- inhibition [20]: Active

SMILES: NC(=O)c1cc(Cl)ccc1O
- inhibition [21]: Active

SMILES: O=C(c1cc(Cl)ccc1O)N1CCCCC1
- IC50 [1]: > 250 µM

SMILES: CC(=O)Oc1ccccc1C(=O)O
- inhibition [4]: Active

SMILES: O=C(O)c1cc([N+](=O)[O-])ccc1O
- inhibition [4]: Active

SMILES: O=C(c1cc(Cl)ccc1O)N1CCN(c2ccccc2)CC1
- IC50 [1]: > 250 µM

SMILES: O=C(NCCCc1ccccc1)c1cc(Cl)ccc1O
- inhibition [5]: Active
- IC50 [1]: 17 µM
- inhibition [3]: Dose-dependent effect

SMILES: O=C(O)c1cc(Cl)ccc1O
- inhibition [4]: Active
- inhibition [18]: Active

SMILES: O=C(O)c1cc(-c2ccc(F)cc2F)ccc1O
- inhibition [4]: Active

SMILES: CN1CCN(C(=O)c2cc(Cl)ccc2O)CC1
- IC50 [1]: > 250 µM
